hERG rescue: hERG rescue from dofetilide block, primary screen, cell-based, CHO-hERG, FluxOR thallium flux, dofetilide IC70. Voltage-gated inwardly rectifying potassium channel KCNH2 (Homo sapiens), Q12809. dofetilide IC70 present. activation (rescue from dofetilide block), less the hit threshold, % at 10 µM. hit rate 0.51% among 310,000. AID 1511, 2009;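 active means activation above the mean of controls blocked by dofetilide plus 5 SD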;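 further: thallium influx through hERG after potassium depolarization seen as dye fluorescence rise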
KCNQ1 inh: inhibitors of human KCNQ1 channel, primary screen, cell-based, thallium flux, high-throughput; B-score at 10 µM; AID 2642, 2010; CHO-K1 KCNQ1, FluxOR thallium flux fluorescence; hits give high values; hit rate 1.3% among 310,000; Potassium voltage-gated channel subfamily KQT member 1 (Homo sapiens), P51787;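 active means compounds whose thallium flux B-score, printed positive for inhibition, exceeds three library SD while starting fluorescence stays within three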;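 further: channel opened by potassium depolarization with thallium stimulus after 20 min compound exposure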
KCNQ1 act: potentiators or activators of KCNQ1 channel, primary screen, cell-based, thallium flux, high-throughput; B-score at 10 µM; hit rate 0.35% among 310,000; Potassium voltage-gated channel subfamily KQT member 1 (Homo sapiens), P51787; CHO-K1 KCNQ1, thallium flux FluxOR fluorescence; hits give high values; AID 2648, 2010;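 active means fluorescence ratio B-score, a plate-corrected score, at least three library SD, with initial intensity B-score within 5 SD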
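assay system = KCNQ1-transfected CHO-K1 cells | medium = assay buffer with matched DMSO | probe or stimulus = depolarizing K+/Tl+ stimulus, K2SO4 and Tl2SO4 each 12.5 mM in 5x stock | dosing = single dose | incubation = dye 90 min, compound 20 min, room temperature | detection = kinetic FluxOR fluorescence, 10 s baseline plus 110 s post-stimulus | evaluation = ratio B score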
KCNK9 block: KCNK9 potassium channel inhibitors, primary screen, HEK293 cells, thallium flux; hit rate 1.2% among 310,000; FluxOR thallium flux fluorescence; hits give low values; AID 488922, 2010; B-score at 10 µM;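 active means ratio B-score over 3 SD below the library mean, with starting fluorescence within 5 SD of its mean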;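 further: negative B-score means less thallium flux so channel inhibition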
KCNK3 block: human KCNK3 channel inhibitors, primary screen, CHO cells, FluxOR thallium flux, B-score | FluxOR fluorescence; hits give low values | Potassium channel subfamily K member 3 (Homo sapiens), O14649 | B-score at 10 µM | AID 602410, 2012 | hit rate 0.84% among 340,000;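 active means B-score under library mean minus 4 SD, starting fluorescence ratio at most library mean plus 5 SD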;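 further: more negative B-score means stronger inhibition of thallium flux through KCNK3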
KCNK9 block conf: KCNK9 potassium channel inhibitors, confirmation, HEK293 cells, thallium flux, duplicate | shares compounds with KCNK9 block | FluxOR thallium flux fluorescence | inhibition, % at 10 µM | hit rate 43% among 4,900;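 active means thallium signal inhibited by more than 5 SD of the compound-free buffer control wells, on both duplicate plates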;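 further: 0% = assay buffer control wells without compound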
Kir2-1 spec: mouse Kir2.1 channel inhibition, confirmation, selectivity assay for KCNK9 modulator project, cell-based, HEK293, thallium flux; shares compounds with KCNK9 block; Kir2.1 cells, FluxOR thallium flux fluorescence; inhibition, % at 10 µM; hit rate 4% among 4,900;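 active means thallium signal drop more than 5 SD beyond the mean of the no-compound control wells, seen in both duplicate plates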;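 further: signal is fluorescence rise after thallium addition divided by baseline fluorescence; plate controls were assay buffer only for no effect and full block by chlorpromazine control for full effect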
KCNK9 uninduced: thallium flux in non-induced HEK293 cells, confirmation, counter-screen for KCNK9 inhibitor project, cell-based, second counter screen, non-induced KCNK9-HEK293. shares compounds with KCNK9 block. FluxOR thallium flux. inhibition, % at 10 µM. hit rate 40% among 4,900;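 active means thallium signal drop beyond 5 SD of the untreated control mean, on both duplicate plates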;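 further: plate controls were buffer only IC0 wells for no effect and SID17386958 at its maximal inhibitory level for full effect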
The depositor's hits bear a star; i = inactive; . = no result given. A selection: hits, their analogues and other compounds. The true share with any hit is near 3.1%.

SMILES	hERG rescue	KCNQ1 inh	KCNQ1 act	KCNK9 block	KCNK3 block	KCNK9 block conf	Kir2-1 spec	KCNK9 uninduced
Cc1cc(NC(=O)Cn2nc(-c3cccs3)ccc2=O)cc(C)c1Br	-1.8	i	i	-8.28*	i	36.5%*	i	26.0%*
Clc1cccc(COn2c(-c3ccc(Cl)cc3Cl)nc3ncccc32)c1	-10.7	i	i	-8.81*	i	46.5%*	i	35.0%*
CCOC(=O)c1c(NC(=O)CSc2nnc(Cc3ccccc3)o2)sc(C(C)=O)c1C	-20.1	i	i	i	i	.	.	.
Cc1sc(-c2ccccn2)nc1OC(=O)c1ccc(Cl)cc1	-8.0	i	i	i	i	.	.	.
CN(C)N1C(N)=C(C#N)C(c2cccs2)C2=C1CCCC2=O (configuration not stated)	-5.8	i	i	i	i	.	.	.
Cc1nn(-c2ccccc2)c(N2CCCC2)c1/C=N/NC(=O)c1cc(-c2ccccc2)nc2ccccc12	-21.3	i	i	i	i	.	.	.
CC1Cc2ccccc2N1C(=O)CN1CCc2ccccc2C1 (configuration not stated)	-13.4	i	i	i	i	i	i	i
CCCC/C=C/C(NC(=O)CCc1ccccc1)c1ccccc1 (configuration not stated)	-4.8	i	i	-10*	i	47.5%*	i	35.0%*
CCc1ccc(NC(=O)CSc2nc3ccccc3nc2N2CCCC2)cc1	-10.0	6*	i	i	i	i	i	i
CN(C)/N=C/c1ccc(Sc2ccccc2[N+](=O)[O-])o1	-7.2	i	i	i	i	i	i	i
CC1(c2nnc(Cc3ccccc3)o2)CC(c2ccccc2[N+](=O)[O-])=NO1 (configuration not stated)	-7.9	i	i	i	i	.	.	.
COc1cccc(-c2nnc(SCC(=O)Nc3ccc4c(c3)OCCO4)n2Cc2ccco2)c1	-5.6	i	i	-16.4*	i	63.5%*	i	37.0%*
COc1cccc(/C=N/Nc2nc(Nc3ccccc3)nc(-n3nc(C)cc3C)n2)c1O	-13.0	i	i	-10.3*	i	43.0%*	i	23.5%*
Fc1ccccc1N1CCN(C2CCCN(Cc3cccc(C(F)(F)F)c3)C2)CC1 (configuration not stated)	-12.6	i	i	i	i	i	i	i
Cc1cccc(OCCCCCn2ccnc2)c1C	-8.1	i	i	i	i	i	i	i
CCC1=NN2C(=N)/C(=C\c3cccn3-c3cccc(Cl)c3)C(=O)N=C2S1	-4.7	i	i	i	i	i	i	i
O=c1cc(N2CCCCC2)c(-c2ccccc2)nn1Cc1ccc(F)cc1	-30.7	i	i	-11.8*	i	60.5%*	i	36.5%*
CC(=O)N1c2ccc(S(=O)(=O)N(C)CC(=O)NCc3ccc(C)cc3)cc2CC1C (configuration not stated)	-7.0	i	i	i	i	.	.	.
CCCCn1c(N)c(N(CC(C)C)C(=O)CCCn2c(=O)oc3ccccc32)c(=O)[nH]c1=O	-7.4	i	i	i	i	.	.	.
COCCCn1c(=O)c2ccccc2n(CC(=O)N2CCCc3ccccc32)c1=O	-10.5	i	i	i	i	.	.	.
N#Cc1ccsc1NC(=O)COC(=O)C1=NNC(=O)CC1	.	.	.	.	i	.	.	.

Source: PubChem
